# Assay results as given in ChEMBL document CHEMBL1629660, “Pharmacodynamics of tigecycline against phenotypically diverse Staphylococcus aureus isolates in a murine thigh model” (Antimicrob Agents Chemother, 2009).
# Key:
# [1] = fAUC/MIC in community acquired methicillin-resistant Staphylococcus aureus isolate 156 infected-immunocompetent ICR mouse at 1.56 […], sc QD; type: functional
# How it was run: (§1)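 Derived from neutropenic-mouse serum PK (HPLC, two-compartment fit) with ultrafiltration protein-binding correction, divided by modal MIC.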
# [2] = fAUC/MIC in community acquired methicillin-resistant Staphylococcus aureus isolate 156-infected neutropenic ICR mouse at 80% effective exposure index; type: functional
# How it was run: (§2)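 Single-dose serum PK in infected neutropenic mice (sc 6.25–50 mg/kg; HPLC; two-compartment fit; AUC by trapezoidal rule; lower doses simulated). Free fraction from ultrafiltration of spiked mouse serum, in triplicate. Free exposures divided by modal MIC and plotted against 24-h log10 CFU change with a sigmoidal Emax model; EI50, EI80 and stasis values read from the fitted curves.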
# Staphylococcus aureus [3] = assay: Antimicrobial activity against community acquired methicillin-resistant Staphylococcus aureus isolate 156 infected in neutropenic ICR mouse assessed as change in bacterial load at 3.13 […] after 24 hrs; type: functional
# How it was run: (§3)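 Female ICR mice (~25 g) made neutropenic with cyclophosphamide 150 and 100 mg/kg ip, 4 and 1 days before infection. Each thigh inoculated im with 0.1 ml of ~10^7 CFU/ml from an overnight subculture. Tigecycline sc (0.2 ml) given 2 h later as single or multiple doses of 1.56–50 mg/kg, 1.56–400 mg/kg/day, 3 mice/group. Saline-injected controls. Thighs harvested at 24 h, homogenized in saline, plated on blood agar; log10 CFU change vs 0-h controls.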
# [4] = fAUC/MIC in methicillin-sensitive Staphylococcus aureus ATCC 29213-infected neutropenic ICR mouse at 80% effective exposure index; type: functional
# How it was run: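 fT>MIC, fCmax/MIC and fAUC/MIC were built from the serum pharmacokinetics, protein binding, modal broth-microdilution MIC (triplicate, CLSI) and 24-h thigh CFU change. Each index was fit to a sigmoidal Emax model. EI50, EI80 and stasis exposures were taken from each isolate's curve.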
# [5] = fAUC/MIC in community acquired methicillin-resistant Staphylococcus aureus isolate 156 infected-immunocompetent ICR mouse at 6.25 […], sc QD; type: functional; how it was run: as §1
# Staphylococcus aureus [6] = assay: Antimicrobial activity against community acquired methicillin-resistant Staphylococcus aureus isolate 156 infected in neutropenic ICR mouse assessed as change in bacterial load after 24 hrs; type: functional; how it was run: as §3
# [7] = fAUC/MIC in community acquired methicillin-resistant Staphylococcus aureus isolate 147-infected neutropenic ICR mouse at 50% effective exposure index; type: functional; how it was run: as §2
# [8] = r2 for fCmax/MIC in methicillin-sensitive Staphylococcus aureus ATCC 29213-infected neutropenic ICR mouse
# Staphylococcus aureus [9] = assay: Antimicrobial activity against community acquired methicillin-resistant Staphylococcus aureus isolate 156 infected in immunocompetent ICR mouse assessed as reduction in bacterial load at […] after 24 hrs; type: functional
# How it was run: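 Non-neutropenic ICR mice (no cyclophosphamide). Each thigh inoculated im with 0.1 ml of ~10^8 CFU/ml. Tigecycline given sc once daily at 1.56, 3.13, 6.25 or 12.5 mg/kg starting 2 h post-infection, 3 mice/group. Thighs harvested at 24 h, homogenized, plated on blood agar; log10 CFU change vs 0-h controls.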
# [10] = Protein binding in methicillin-sensitive Staphylococcus aureus ATCC 29213-infected neutropenic ICR mouse serum at 12 µg/ml by HPLC; details: read-out: PB (converted)
# Staphylococcus aureus [11] = assay: Antimicrobial activity against hospital-acquired methicillin-resistant Staphylococcus aureus isolate 56 infected in neutropenic ICR mouse assessed as decrease in bacterial density at 1.56 to 400 mg/kg, sc after 24 hrs; type: functional; details: dose mg/kg 1.56-400; route subcutaneous; how it was run: as §3
# [12] = Protein binding in methicillin-sensitive Staphylococcus aureus ATCC 29213-infected neutropenic ICR mouse serum at 1.5 µg/ml by HPLC; details: read-out: PB (converted)
# [13] = r2 of fT>MIC in methicillin-sensitive methicillin-sensitive Staphylococcus aureus ATCC 29213-infected neutropenic ICR mouse
# [14] = AUC (0 to 24 hrs) in neutropenic ICR mouse infected with Staphylococcus aureus ATCC 29213 at 50 mg/kg, sc by HPLC; type: ADME, organism-based; design: time < 24 hr, dose 50 mg/kg, route subcutaneous; details: plasma
# How it was run: (§4)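 Neutropenic female ICR mice (cyclophosphamide 150 and 100 mg/kg ip, 4 days and 1 day before inoculation), both thighs inoculated im with ~10^7 CFU/ml of ATCC 29213. Single sc doses of 50, 25, 12.5 or 6.25 mg/kg. Cardiac blood taken from groups of six at 8–12 times over 0.5–24 h. Serum measured by HPLC (linear 0.05–5 µg/ml). Two-compartment fit by nonlinear least squares; AUC by trapezoidal rule.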
# [15] = Elimination half life in neutropenic ICR mouse infected with methicillin-sensitive Staphylococcus aureus ATCC 29213 at 12.5 mg/kg, sc by HPLC; type: ADME, organism-based; design: dose 12.5 mg/kg, route subcutaneous; details: in vivo, read-out: beta t1/2 (converted); how it was run: as §4
# [16] = fAUC/MIC in community acquired methicillin-resistant Staphylococcus aureus isolate 156 infected-immunocompetent ICR mouse at 12.5 […], sc QD; type: functional; how it was run: as §1
# [17] = Cmax in neutropenic ICR mouse infected with Staphylococcus aureus ATCC 29213 at 25 mg/kg, sc by HPLC; type: ADME, organism-based; design: dose 25 mg/kg, route subcutaneous; details: in vivo; how it was run: as §4
# [18] = Cmax in neutropenic ICR mouse infected with Staphylococcus aureus ATCC 29213 at 6.25 mg/kg, sc by HPLC; type: ADME, organism-based; design: dose 6.25 mg/kg, route subcutaneous; details: in vivo; how it was run: as §4
# Staphylococcus aureus [19] = assay: Antimicrobial activity against community acquired methicillin-resistant Staphylococcus aureus isolate 156 infected in neutropenic ICR mouse assessed as change in bacterial load at 6.25 […] after 24 hrs; type: functional; how it was run: as §3
# [20] = fAUC/MIC in community acquired methicillin-resistant Staphylococcus aureus isolate 144-infected neutropenic ICR mouse at stasis dose; type: functional; how it was run: as §2
# [21] = fAUC/MIC in community acquired methicillin-resistant Staphylococcus aureus isolate 144-infected neutropenic ICR mouse at 50% effective exposure index; type: functional; how it was run: as §2
# [22] = fAUC/MIC in community acquired methicillin-resistant Staphylococcus aureus isolate 156-infected neutropenic ICR mouse at 50% effective exposure index; type: functional; how it was run: as §2
# [23] = Tmax in neutropenic ICR mouse infected with Staphylococcus aureus ATCC 29213 at 12.5 mg/kg, sc by HPLC; type: ADME, organism-based; design: dose 12.5 mg/kg, route subcutaneous; details: in vivo; how it was run: as §4
# [24] = Elimination half life in neutropenic ICR mouse infected with methicillin-sensitive Staphylococcus aureus ATCC 29213 at 50 mg/kg, sc by HPLC; type: ADME, organism-based; design: dose 50 mg/kg, route subcutaneous; details: in vivo, read-out: beta t1/2 (converted); how it was run: as §4
# [25] = Protein binding in methicillin-sensitive Staphylococcus aureus ATCC 29213-infected neutropenic ICR mouse serum at 50 mg/kg, sc by HPLC; type: ADME, organism-based; design: dose 50 mg/kg, route subcutaneous; details: read-out: PB (converted)
# Staphylococcus aureus [26] = assay: Antimicrobial activity against Community-acquired methicillin-resistant Staphylococcus aureus isolate 156 by broth microdilution method; type: functional
# How it was run: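 Tigecycline MIC by CLSI broth microdilution, run in triplicate; modal MIC reported. Isolates stored at –80°C in double-strength skim milk and subcultured twice on Trypticase soy agar with 5% sheep blood before use.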
# [27] = Plasma protein binding in human; type: ADME, cell-free; details: read-out: PPB (converted)
smiles,measurement,setting,value
CN(C)c1cc(NC(=O)CNC(C)(C)C)c(O)c2c1C[C@H]1C[C@H]3[C@H](N(C)C)C(O)=C(C(N)=O)C(=O)[C@@]3(O)C(O)=C1C2=O [TIGECYCLINE],fAUC/MIC,[1],1.8
same,fAUC/MIC,[2],13
same,log10CFU/ml,Staphylococcus aureus [3],0.5
same,fAUC/MIC,[4],4.1
same,fAUC/MIC,[5],7.2
same,log10CFU/ml,Staphylococcus aureus [6],2.1
same,fAUC/MIC,[7],1.5
same,r2,[8],0.974
same,log10cfu,Staphylococcus aureus [9],1.8
same,fraction unbound,[10],0.08
same,CFU,Staphylococcus aureus [11],1.5
same,fraction unbound,[12],0.173
same,r2,[13],0.699%
same,AUC(0-t) at 24 h,[14],49200 ng·h/mL
same,half-life,[15],10.1 h
same,fAUC/MIC,[16],8.8
same,Cmax,[17],5330 ng/mL
same,Cmax,[18],1680 ng/mL
same,log10CFU/ml,Staphylococcus aureus [19],0.1
same,fAUC/MIC,[20],2.6
same,fAUC/MIC,[21],2.2
same,fAUC/MIC,[22],5.1
same,Tmax,[23],0.45 h
same,half-life,[24],7.36 h
same,fraction unbound,[25],0.071
same,MIC,Staphylococcus aureus [26],0.125 µg/mL
same,fraction unbound,[27],0.29
